Results as given in ChEMBL document CHEMBL3868627, “Radical scavenging and antibacterial activity of caffemides against gram positive, gram negative and clinical drug resistance bacteria” (Bioorg Med Chem Lett, 2016).

Key:
[1] = system: Mycolicibacterium smegmatis; assay: Antibacterial activity against Mycobacterium smegmatis MC2 155 ATCC 700084 assessed as colony forming units at 300 ug/ml measured after 24 hrs by serial dilution method (reference value: 84 +/- 4.35 10^3CFU); format: functional
How it was run: (§1)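 Bacteria were exposed to test compound over a range of µg/ml concentrations. Viable bacteria were counted by colony forming unit (CFU) assay at set time points (6 h and 24 h for M. smegmatis and S. aureus strains), and untreated bacteria served as the control. Percentage of population killed was calculated relative to the untreated control. Values are means ± S.D of three independent trials.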

Staphylococcus aureus [2] = assay: Antibacterial activity against Staphylococcus aureus ATCC 25923 assessed as colony forming units at 1 ug/ml measured after 24 hrs by serial dilution method (reference value: 77.66 +/- 5.13 10^6CFU); format: functional
Pseudomonas aeruginosa [3] = assay: Antibacterial activity against Pseudomonas aeruginosa PAO1 ATCC 15692 assessed as colony forming units at 1 ug/ml measured after 3 hr by serial dilution method (reference value: 141.66 +/- 7.5 10^8CFU); format: functional
Pseudomonas aeruginosa [4] = assay: Antibacterial activity against Pseudomonas aeruginosa PAO1 ATCC 15692 assessed as colony forming units at 10 ug/ml measured after 1 hr by serial dilution method (reference value: 85.33 +/- 4.04 10^8CFU); format: functional
Pseudomonas aeruginosa [5] = assay: Antibacterial activity against Pseudomonas aeruginosa PAO1 ATCC 15692 assessed as colony forming units at 300 ug/ml measured after 3 hr by serial dilution method (reference value: 141.66 +/- 7.5 10^8CFU); format: functional
Pseudomonas aeruginosa [6] = assay: Antibacterial activity against Pseudomonas aeruginosa PAO1 ATCC 15692 assessed as colony forming units at 500 ug/ml measured after 3 hr by serial dilution method (reference value: 141.66 +/- 7.5 10^8CFU); format: functional
Staphylococcus aureus [7] = assay: Antibacterial activity against Staphylococcus aureus ATCC 25923 assessed as colony forming units at 50 ug/ml measured after 24 hrs by serial dilution method (reference value: 77.66 +/- 5.13 10^6CFU); format: functional
Pseudomonas aeruginosa [8] = assay: Antibacterial activity against Pseudomonas aeruginosa PAO1 ATCC 15692 measured after 1 to 3 hrs by serial dilution method
Staphylococcus aureus [9] = assay: Antibacterial activity against Staphylococcus aureus ATCC 25923 assessed as colony forming units at 10 ug/ml measured after 6 hrs by serial dilution method (reference value: 65.66 +/- 3.51 10^6CFU); format: functional
Staphylococcus aureus [10] = assay: Antibacterial activity against Staphylococcus aureus ATCC 25923 assessed as colony forming units at 10 ug/ml measured after 24 hrs by serial dilution method (reference value: 77.66 +/- 5.13 10^6CFU); format: functional
Staphylococcus aureus [11] = assay: Antibacterial activity against Staphylococcus aureus ATCC 25923 assessed as colony forming units at 100 ug/ml measured after 24 hrs by serial dilution method (reference value: 77.66 +/- 5.13 10^6CFU); format: functional
Pseudomonas aeruginosa [12] = assay: Antibacterial activity against Pseudomonas aeruginosa PAO1 ATCC 15692 assessed as colony forming units at 1 ug/ml measured after 1 hr by serial dilution method (reference value: 85.33 +/- 4.04 10^8CFU); format: functional
Staphylococcus aureus [13] = assay: Antibacterial activity against methicillin-resistant Staphylococcus aureus ATCC 43300 assessed as colony forming units at 100 ug/ml measured after 24 hrs by serial dilution method (reference value: 74 +/- 2 10^6CFU); format: functional; how it was run: as §1
Pseudomonas aeruginosa [14] = assay: Antibacterial activity against Pseudomonas aeruginosa PAO1 ATCC 15692 assessed as colony forming units at 300 ug/ml measured after 1 hr by serial dilution method (reference value: 85.33 +/- 4.04 10^8CFU); format: functional
Staphylococcus aureus [15] = assay: Antibacterial activity against Staphylococcus aureus ATCC 25923 assessed as colony forming units at 50 ug/ml measured after 6 hrs by serial dilution method (reference value: 65.66 +/- 3.51 10^6CFU); format: functional
Staphylococcus aureus [16] = assay: Antibacterial activity against methicillin-resistant Staphylococcus aureus ATCC 43300 measured after 24 hrs by serial dilution method; format: functional
Staphylococcus aureus [17] = assay: Antibacterial activity against Staphylococcus aureus ATCC 25923 assessed as colony forming units at 500 ug/ml measured after 24 hrs by serial dilution method (reference value: 77.66 +/- 5.13 10^6CFU); format: functional
[18] = system: Mycolicibacterium smegmatis; assay: Antibacterial activity against Mycobacterium smegmatis MC2 155 ATCC 700084 assessed as colony forming units at 50 ug/ml measured after 6 hrs by serial dilution method (reference value: 70 +/- 1.73 10^3CFU); format: functional; how it was run: as §1
Staphylococcus aureus [19] = assay: Antibacterial activity against methicillin-resistant Staphylococcus aureus ATCC 43300 assessed as colony forming units at 50 ug/ml measured after 24 hrs by serial dilution method (reference value: 74 +/- 2 10^6CFU); format: functional; how it was run: as §1
[20] = Antioxidant activity assessed as DPPH free radical scavenging activity measured after 30 mins by spectrophotometry; format: functional
How it was run: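 DPPH radical scavenging in ethanolic solution with a final DPPH concentration of 100 µM. Absorbance read at 517 nm. Percent inhibition = (A control − A test)/A control, where the control is DPPH without sample. The inhibition-versus-concentration plot gives EC50, the concentration giving a 50% drop in absorbance. Mean ± S.D. of three independent trials.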

Pseudomonas aeruginosa [21] = assay: Antibacterial activity against Pseudomonas aeruginosa PAO1 ATCC 15692 assessed as colony forming units at 100 ug/ml measured after 3 hr by serial dilution method (reference value: 141.66 +/- 7.5 10^8CFU); format: functional
Staphylococcus aureus [22] = assay: Antibacterial activity against Staphylococcus aureus ATCC 25923 measured after 24 hrs by serial dilution method; format: functional
Pseudomonas aeruginosa [23] = assay: Antibacterial activity against Pseudomonas aeruginosa PAO1 ATCC 15692 assessed as colony forming units at 200 ug/ml measured after 1 hr by serial dilution method (reference value: 85.33 +/- 4.04 10^8CFU); format: functional
Staphylococcus aureus [24] = assay: Antibacterial activity against Staphylococcus aureus ATCC 25923 assessed as colony forming units at 200 ug/ml measured after 24 hrs by serial dilution method (reference value: 77.66 +/- 5.13 10^6CFU); format: functional
Pseudomonas aeruginosa [25] = assay: Antibacterial activity against Pseudomonas aeruginosa PAO1 ATCC 15692 assessed as colony forming units at 50 ug/ml measured after 3 hr by serial dilution method (reference value: 141.66 +/- 7.5 10^8CFU); format: functional
[26] = system: Mycolicibacterium smegmatis; assay: Bactericidal activity against Mycobacterium smegmatis MC2 155 ATCC 700084 at >200 ug/ml measured after 6 and 24 hrs by serial dilution method relative to control; format: functional; how it was run: as §1
[27] = system: Mycolicibacterium smegmatis; assay: Bactericidal activity against Mycobacterium smegmatis MC2 155 ATCC 700084 at 50 ug/ml measured after 6 hrs by serial dilution method relative to control; format: functional; how it was run: as §1
Staphylococcus aureus [28] = assay: Bactericidal activity against Staphylococcus aureus ATCC 25923 at 50 ug/ml measured after 24 hrs by serial dilution method relative to control; format: functional
Staphylococcus aureus [29] = assay: Antibacterial activity against Staphylococcus aureus ATCC 25923 assessed as colony forming units at 100 ug/ml measured after 6 hrs by serial dilution method (reference value: 65.66 +/- 3.51 10^6CFU); format: functional

Row | SMILES | Activity [1] [×10³ CFU] | Activity (Staphylococcus aureus [2]) [×10⁶ CFU] | Activity (Pseudomonas aeruginosa [3]) [×10⁸ CFU] | Activity (Pseudomonas aeruginosa [4]) [×10⁸ CFU] | Activity (Pseudomonas aeruginosa [5]) [×10⁸ CFU] | Activity (Pseudomonas aeruginosa [6]) [×10⁸ CFU] | Activity (Staphylococcus aureus [7]) [×10⁶ CFU] | Activity (Pseudomonas aeruginosa [8]) | Activity (Staphylococcus aureus [9]) [×10⁶ CFU] | Activity (Staphylococcus aureus [10]) [×10⁶ CFU] | Activity (Staphylococcus aureus [11]) [×10⁶ CFU] | Activity (Pseudomonas aeruginosa [12]) [×10⁸ CFU] | Activity (Staphylococcus aureus [13]) [×10⁶ CFU] | Activity (Pseudomonas aeruginosa [14]) [×10⁸ CFU] | Activity (Staphylococcus aureus [15]) [×10⁶ CFU] | Activity (Staphylococcus aureus [16]) | Activity (Staphylococcus aureus [17]) [×10⁶ CFU] | Activity [18] [×10³ CFU] | Activity (Staphylococcus aureus [19]) [×10⁶ CFU] | EC50 [20] [µM] | other results
1 | O=C(/C=C/c1ccc(O)c(O)c1)Nc1ccccc1Nc1ccccc1 | 0 | 68.33 | 115.33 | 50.33 | 0 | 0 | 24.66 | Dose-dependent effect | 40 | 40 | 11.66 | 61 | 11.33 | 0 | 8.66 | Dose-dependent effect | 0 | 33.66 | 28.66 | 14.7 | Activity (Pseudomonas aeruginosa [21]): 32.66 ×10⁸ CFU; Activity (Staphylococcus aureus [22]): Dose-dependent effect; Activity (Pseudomonas aeruginosa [23]): 10.66 ×10⁸ CFU; Activity (Staphylococcus aureus [24]): 0 ×10⁶ CFU; Activity (Pseudomonas aeruginosa [25]): 53.66 ×10⁸ CFU; Activity [26]: 100%; Activity [27]: 51.9%; Activity (Staphylococcus aureus [28]): 68.2%; Activity (Staphylococcus aureus [29]): 5 ×10⁶ CFU
2 | Cc1ccc(O)c(NC(=O)/C=C/c2ccc(O)c(O)c2)c1 | 0 | 75.66 | 126 | 59.33 | 0 | 0 | 8 | Dose-dependent effect | 25.66 | 63 | 0 | 62 | 15.66 | 0 | 13.66 | Dose-dependent effect | 0 | 25.33 | 26 | 6.57 | Activity (Pseudomonas aeruginosa [21]): 69.66 ×10⁸ CFU; Activity (Staphylococcus aureus [22]): Dose-dependent effect; Activity (Pseudomonas aeruginosa [23]): 14 ×10⁸ CFU; Activity (Staphylococcus aureus [24]): 0 ×10⁶ CFU; Activity (Pseudomonas aeruginosa [25]): 87 ×10⁸ CFU; Activity [26]: 100%; Activity [27]: 63.8%; Activity (Staphylococcus aureus [28]): 89.6%; Activity (Staphylococcus aureus [29]): 14 ×10⁶ CFU
